Experimental data gathered from unrelated publications.
Target: Calcium/calmodulin-dependent protein kinase type 1B (PNCK, Homo sapiens, UniProt Q6P2M8)

CNCc1ccccc1-c1csc([C@H](C)Nc2nc(C)nc3cc(OC)c(OC)cc23)c1  remaining binding (cell-free assay; competition with immobilised ligand; 1 µM): 100%
O=C(NCC1CCOCC1)c1n[nH]cc1NC(=O)c1c(F)cccc1F  remaining binding (binding; competition with immobilised ligand; 1 µM): 87%
CC(=O)N1CCC(c2ccc(C(=O)NC(=N)N)cc2C(F)(F)F)CC1  remaining binding (cell-free assay; competition with immobilised ligand; 1 µM): 100%
O=C(NCCCN1CCOCC1)c1ccc(Nc2nccc(-c3cc4ccccc4s3)n2)cc1  remaining binding (binding; competition with immobilised ligand; 1 µM): 61%
c1cncc(-c2cccc(Nc3nccc(NC4CCCCC4)n3)c2)c1  remaining binding (binding; competition with immobilised ligand; 10 µM): 53%
N[C@H]1CCN(c2nccc(-c3cnn4ncccc34)n2)C1  remaining binding (binding; 1 µM): 84%
COc1cnc(Nc2cccc(S(N)(=O)=O)c2)nc1N1CCN(c2ccccc2)CC1  remaining binding (binding; competition with immobilised ligand; 1 µM): 92%
CC1=C(C#N)[C@@H](c2ccc3[nH]nc(C)c3c2)C(C#N)=C(c2ccc(Cl)cc2)N1  remaining binding (cell-free assay; competition with immobilised ligand; 1 µM): 98.5%
O=C(NCCCN1CCOCC1)c1ccc(Nc2ncc(Cl)c(-c3ccc(Cl)s3)n2)cc1  remaining binding (binding; competition with immobilised ligand; 1 µM): 82%
c1cnn2ncc(-c3ccnc(N4CCC45COC5)n3)c2c1  remaining binding (binding; 1 µM): 81%
CC(C)(O)c1cncc(-c2nc3ccc(F)cc3n2C2CC2)c1  remaining binding (cell-free assay; competition with immobilised ligand; 1 µM): 100%
CN(C)c1nccc(-c2cnc3ncccn23)n1  remaining binding (binding; 1 µM): 62%
COc1cc(-c2cn(C3CCc4ccccc4N(CC(F)(F)F)C3=O)nn2)ccc1-n1ccc(C)n1 (stereo not shown)  remaining binding (cell-free assay; competition with immobilised ligand; 1 µM): 100%
CN(C)c1nccc(-c2cnn3ncccc23)n1  remaining binding (binding; 1 µM): 29%
O=C(Nc1cnc(Oc2ccc(F)cc2)nc1)N1CCc2ncccc2[C@@H]1c1ccc(F)cc1  remaining binding (cell-free assay; competition with immobilised ligand; 1 µM): 100%
CC1CCCN1c1nccc(-c2cnn3ncccc23)n1 (stereo not shown)  remaining binding (binding; 1 µM): 82%
CNC(=O)[C@@H]1CC[C@@H](n2c(-c3ccc4cnccc4c3)nc3ccc(C(=O)NCc4cccc(C(N)=O)c4)cc32)C1  remaining binding (binding; competition with immobilised ligand; 1 µM): 85%
C[C@@H]1CCN(c2nccc(-c3cnn4ncccc34)n2)C1  remaining binding (binding; 1 µM): 89%
O=C(c1ccc(Nc2ncc(Cl)c(-c3cc4ccccc4s3)n2)cc1)N1CCC(N2CCCC2)CC1  remaining binding (binding; competition with immobilised ligand; 1 µM): 62%
